In article PMC8903075 (Biomaterials science, 2021):
In brackets after ≈: the same amount, converted by molar mass. Each block holds one compound with its values, some of them ahead of it.

Columns and labels:
E. coli (ATCC 25922) = test: microbe, parasite or virus in culture; type: cell-based; details: for MIC, Gram-negative, E. coli: ATCC 25922, 18 h
[1] = system: methicillin-resistant S. aureus (MRSA) (ATCC 33591); test: microbe, parasite or virus in culture; type: cell-based, Staphylococcus aureus; details: for MIC, Gram-positive, MRSA: ATCC 33591, 18 h
[2] = system: P. aeruginosa (ATCC 27853); test: microbe, parasite or virus in culture; type: cell-based, Pseudomonas aeruginosa; details: for MIC, Gram-negative, P. aeruginosa: ATCC 27853, 18 h
[3] = system: methicillin-resistant S. epidermidis (MRSE) (RP62A); test: microbe, parasite or virus in culture; type: cell-based, Staphylococcus epidermidis; details: for MIC, Gram-positive, MRSE: methicillin-resistant (RP62A, 18 h)
MRSA [4] = type: cell-based, Staphylococcus aureus; details: 48 h, 0.094 μg mL^−1
MRSA [5] = test: Fluorescence microscopy; type: cell-based, Staphylococcus aureus; details: 12 μg mL^−1, 2 h, 37 °C
Procedure, shortened: (§1)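 Mid-log cultures grown at 37 °C, diluted to 1 × 10^6 CFU mL−1, exposed to test compound for 2 h at 37 °C alongside untreated controls. Cells pelleted at 3000 rpm for 15 min at 4 °C and PBS-washed. Stained with DAPI (10 μg mL−1) for 15 min on ice in the dark, washed twice, then stained the same way with PI (5 μg mL−1). Imaged under oil immersion.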

E. coli [6] = type: cell-based; details: 48 h, 0.188 μg mL^−1
MRSA [7] = test: Bacterial membrane depolarization assay, DiSC3; type: cell-based, Staphylococcus aureus; details: 1 × MIC, 2 × MIC and 4 × MIC; concentration-dependent; repeated three times with duplicates
E. coli [8] = test: Bacterial membrane depolarization assay, DiSC3; type: cell-based; details: 1 × MIC, 2 × MIC and 4 × MIC; concentration-dependent; repeated three times with duplicates
[9] = HPLC retention time as estimate of amphiphilicity; type: physicochemical; details: HPLC data of Table S2 in ESI, which is not in the material
MRSA [10] = test: Transmission electron microscopy; type: cell-based, Staphylococcus aureus; details: 12 μg mL^−1, 2 h, TSB, 37 °C
Procedure, shortened: (§2)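 Mid-log bacteria exposed to test compound in TSB for 2 h at 37 °C, with untreated samples as controls. Cells pelleted at 3000 rpm for 15 min, washed four times in PBS, resuspended in deionized water. A drop placed on carbon-coated Cu grids, excess blotted off, dried about 1 h. Imaged by TEM at 60 kV.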

E. coli [11] = test: Outer membrane permeability assay; type: cell-based; details: 1 × MIC; 37 °C, 1 h; percent uptake relative to 16 mM melittin
MRSA [12] = test: Time-kill assay; type: cell-based, Staphylococcus aureus; details: 1 × 10^6 CFU mL^−1, repeated three times
Procedure, shortened: (§3)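 Bacteria grown overnight in TSB at 37 °C to mid-log phase and diluted to 1 × 10^6 CFU mL−1. Incubated with test compound at several concentrations, with suspensions plated on agar at set time points. Plates incubated 20 h at 37 °C before colony counting. Assay repeated three times.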

E. coli [13] = test: Fluorescence microscopy; type: cell-based; details: 12 μg mL^−1, 2 h, 37 °C
Procedure, shortened: as §1

E. coli [14] = test: Time-kill assay; type: cell-based; details: 2 × MIC; 1 × 10^6 CFU mL^−1; repeated three times
Procedure, shortened: as §3

E. coli [15] = test: Transmission electron microscopy; type: cell-based; details: 12 μg mL^−1, 2 h, TSB, 37 °C
Procedure, shortened: as §2

MIC, Gram-negative, E. coli (E. coli (ATCC 25922)): 6 to 12.5 µg/mL | MIC, Gram-positive, MRSA [1]: 6 to 12.5 µg/mL
SMILES: CCCCCCCCCCCCCCCC(=O)NCCCC[C@H](NC(=O)c1cc(NC(=O)CN(C[C@H](CCCCN)NC(=O)[C@@H](N)CCCCN)S(=O)(=O)c2ccccc2)cc(NC(=O)CN(C[C@H](CCCCN)NC(=O)[C@@H](N)CCCCN)S(=O)(=O)c2ccccc2)c1)C(N)=O [Compound 2]

MIC ([2]; Pseudomonas aeruginosa, ATCC27853, 18 h, read-out: MIC, Gram-negative, P. aeruginosa): 1.5 to 3 µg/mL (≈ 4.53 to 9.05 µM) | MIC (E. coli (ATCC 25922); Escherichia coli, ATCC25922, 18 h, read-out: MIC, Gram-negative, E. coli): 0.75 to 1.5 µg/mL (≈ 2.26 to 4.53 µM) | MIC ([3]; Staphylococcus epidermidis, MRSE, 18 h, read-out: MIC, Gram-positive, MRSE): 0.75 to 1.5 µg/mL (≈ 2.26 to 4.53 µM) | MIC ([1]; Staphylococcus aureus, ATCC33591|MRSA, 18 h, read-out: MIC, Gram-positive, MRSA): 0.75 to 1.5 µg/mL (≈ 2.26 to 4.53 µM)
SMILES: O=C(O)c1cn(C2CC2)c2cc(N3CCNCC3)c(F)cc2c1=O [Ciprofloxacin, reference compound]

MIC, Gram-negative, P. aeruginosa [2]: 6 to 12.5 µg/mL | MIC, Gram-negative, E. coli (E. coli (ATCC 25922)): 3 to 6 µg/mL | MIC, Gram-positive, MRSE [3]: 3 to 6 µg/mL | MIC, Gram-positive, MRSA [1]: 3 to 6 µg/mL
SMILES: CCCCCCCCCCCC(=O)NCCCC[C@H](NC(=O)c1cc(NC(=O)CN(C[C@H](CCCCN)NC(=O)[C@@H](N)CCCCN)S(=O)(=O)c2ccccc2)cc(NC(=O)CN(C[C@H](CCCCN)NC(=O)[C@@H](N)CCCCN)S(=O)(=O)c2ccccc2)c1)C(N)=O [Compound 1]

SMILES: CCCCCCCCCCCC(=O)NCCCC[C@H](NC(=O)c1cc(NC(=O)CN(C[C@H](CCCCN)NC(=O)[C@@H](N)CCCCN)S(=O)(=O)c2ccc(Cl)cc2)cc(NC(=O)CN(C[C@H](CCCCN)NC(=O)[C@@H](N)CCCCN)S(=O)(=O)c2ccc(Cl)cc2)c1)C(N)=O [Compound 17]
Inhibition of biofilm formation of MRSA (MRSA [4]): ~50% | Membrane integrity of MRSA by DAPI/PI fluorescence (MRSA [5]): compromised | Inhibition of biofilm formation of E. coli (E. coli [6]): around 40% | MIC, Gram-negative, P. aeruginosa [2]: 3 to 6 µg/mL | Membrane depolarization of MRSA, DiSC3(5) fluorescence (MRSA [7]): dramatic enhancement of fluorescence intensity | Membrane depolarization of E. coli, DiSC3(5) fluorescence (E. coli [8]): dramatic enhancement of fluorescence intensity | HPLC retention time (RT), estimate of amphiphilicity [9]: 19.70 min | MRSA cell membrane morphology by TEM (MRSA [10]): membranes have been damaged | Permeabilization of E. coli outer membrane (NPN uptake) (E. coli [11]): more than 50% | Time to complete killing of MRSA (MRSA [12]; 2 × MIC): ≤ 6 h | Time to eradicate MRSA (MRSA [12]; 8 × MIC): roughly 2 h | MIC, Gram-negative, E. coli (E. coli (ATCC 25922)): 3 to 6 µg/mL | MIC, Gram-positive, MRSE [3]: 3 to 6 µg/mL | Membrane integrity of E. coli by DAPI/PI fluorescence (E. coli [13]): compromised | Time to complete killing of E. coli (E. coli [14]): ≤ 6 h | E. coli cell membrane morphology by TEM (E. coli [15]): membranes have been damaged | MIC, Gram-positive, MRSA [1]: 3 to 6 µg/mL
